Measurements collected from several papers.
EGFR L858R: Epidermal growth factor receptor (EGFR, Homo sapiens, UniProt P00533, L858R)
EGFR L858R/T790M: Epidermal growth factor receptor (EGFR, Homo sapiens, UniProt P00533, L858R/T790M)
EGFR del746-750: Epidermal growth factor receptor (EGFR, Homo sapiens, UniProt P00533, del746-750)
EGFR: Epidermal growth factor receptor (EGFR, Homo sapiens, UniProt P00533)
EGFR G719C: Epidermal growth factor receptor (EGFR, Homo sapiens, UniProt P00533, G719C)
EGFR G719S: Epidermal growth factor receptor (EGFR, Homo sapiens, UniProt P00533, G719S)
EGFR L861Q: Epidermal growth factor receptor (EGFR, Homo sapiens, UniProt P00533, L861Q)
EGFR T790M: Epidermal growth factor receptor (EGFR, Homo sapiens, UniProt P00533, T790M)

Nc1ncnc2occ(-c3ccc(NC(=O)Nc4cc(C(F)(F)F)ccc4F)cc3)c12 — remaining signal (EGFR L858R; cell-free assay; 20 µM): 19%
COc1cc2ncnc(Nc3ccc(Oc4ccccc4)cc3C)c2cc1OC — inhibition (EGFR L858R/T790M; enzyme activity, inhibitor; 1 µM): 26%
N[C@@H]1CCN(c2nccc(-c3cnn4ncccc34)n2)C1 — remaining binding (EGFR del746-750; binding; 1 µM): 100%
CN(C)C1CCN(CC#Cc2nn(C3CCCC3)c3nc(NCc4ccccc4)ncc23)C1 (stereo not drawn) — inhibition (EGFR; enzyme activity, inhibitor, FRET; 0.1 µM): 14%
CCC(=O)Nc1cc(Nc2nc(N3CCc4sccc4C3)c3cccnc3n2)c(OC)cc1N(C)C — inhibition (EGFR L858R/T790M; enzyme activity, inhibitor, ELISA; 0.1 µM): 6%
COc1ccc2cc(OCC3(C(=O)O)CN(C(=O)c4ccc(F)cc4)C3)ccc2c1 — remaining binding (EGFR L858R; cell-free assay, competition with immobilised ligand; 1 µM): 100%
CCOc1cc2ncnc(Nc3cccc(Br)c3)c2cc1OCC — remaining signal (EGFR; cell-free assay; 0.5 µM): 2.02%
F[C@@H]1CCN(c2nccc(-c3cnn4ncccc34)n2)C1 — remaining binding (EGFR G719C; binding; 1 µM): 100%
O=C(Nc1cnn(-c2csc(C(=O)NC3COC3)c2)c1)Nc1c(F)cccc1Cl — remaining activity (EGFR; enzyme activity, inhibitor; 5 µM): 89.4%
CC(C)[C@@H]1NC(=O)CC(c2ccccc2)NC(=O)CC(CCC(N)=O)NC(=O)[C@H](Cc2ccc(O)cc2)NC(=O)[C@H](Cc2ccc(O)cc2)NC(=O)[C@H](Cc2ccccc2)NC(=O)[C@@H](Cc2ccc(O)cc2)NC(=O)CSC[C@@H](C(=O)NCC(N)=O)NC(=O)CCNC(=O)[C@H](CCCNC(=N)N)NC(=O)[C@H](CCCNC(=N)N)NC(=O)[C@H](Cc2ccc(O)cc2)NC(=O)[C@H](C(C)C)NC(=O)[C@H](C(C)C)NC(=O)[C@H](CC(N)=O)NC1=O (stereo partly drawn) — kon (EGFR; binding, SPR): 165000 M⁻¹ s⁻¹
O=C(NCc1ncc(C(F)(F)F)cc1Cl)c1ccc2c(c1)C1(CCS(=O)(=O)CC1)[C@@H](C1CC1)N2S(=O)(=O)c1ccc(F)cc1 — remaining binding (Epidermal growth factor receptor (EGFR, Homo sapiens, UniProt P00533, del747-750/T751S); cell-free assay, competition with immobilised ligand; 1 µM): 79%
COc1cc2ncnc3c2cc1OCCOCCOc1c(Cl)cccc1N3 — remaining activity (EGFR del746-750; enzyme activity, inhibitor, radiometric; 1 µM): 15%
COc1cc2ncnc(Nc3cccc(Cl)c3)c2cc1OC — remaining signal (EGFR; cell-free assay; 0.5 µM): 0.718%
CN(C)c1nccc(-c2cnn3ncccc23)n1 — remaining binding (EGFR G719S; binding; 1 µM): 100%
Cc1cnc(NC2CCOCC2)nc1-n1cnc(C(=O)NC(CN)c2cc(F)cc(Cl)c2)c1 (stereo not drawn) — remaining activity (EGFR L858R/T790M; enzyme activity, inhibitor, radiometric; 1 µM): 109%
C[C@@H]1CCN(c2nccc(-c3cnn4ncccc34)n2)C1 — remaining binding (EGFR G719C; binding; 1 µM): 87%
CN([C@@H]1CCc2c(CC(=O)O)c3cc(S(C)(=O)=O)ccc3n2C1)S(=O)(=O)c1ccc(F)cc1 — remaining binding (EGFR L858R/T790M; cell-free assay, competition with immobilised ligand; 1 µM): 100%
CC/C(=N\NC(=O)NCc1cccc(O)c1)c1ccc(O)c(C)c1O — inhibition (EGFR; enzyme activity, inhibitor; 0.1 µM): 4.5%
CC(C)(C)c1nc(-c2cccc(NS(=O)(=O)c3c(F)cccc3F)c2F)c(-c2ccnc(N)n2)s1 — remaining activity (EGFR; enzyme activity, inhibitor, radiometric; 1 µM): 119%
COc1cc(-c2cc(-c3ccc(N4CCNCC4)cc3)cnc2N)cc(OC)c1OC — inhibition (EGFR L861Q; enzyme activity, inhibitor; 1 µM): 33%
O=C(O)[C@@H]1[C@@H](Cn2nnc3ccccc3c2=O)CC[C@H]1C(=O)c1ccc(OCCC2CCOCC2)cc1 — remaining binding (EGFR T790M; cell-free assay, competition with immobilised ligand; 1 µM): 94%
CN(CCCC(F)(F)F)c1nccc(-c2cnn3ncccc23)n1 — remaining binding (EGFR T790M; binding; 1 µM): 78%
COc1cc(N(C)CCN(C)C)c(NC(=O)/C=C/C(C)C)cc1Nc1nc(Nc2cnn(C)c2)c2sccc2n1 — inhibition (EGFR L858R/T790M; enzyme activity, inhibitor, ELISA; 0.1 µM): 34.6%
Cc1c(NC(=O)c2cc(C(N)=O)nc3cc(F)ccc23)c(C(F)(F)F)nn1Cc1ccc(C#N)cc1 — remaining binding (Epidermal growth factor receptor (EGFR, Homo sapiens, UniProt P00533, del752-759); cell-free assay, competition with immobilised ligand; 1 µM): 79%
Cc1ccc(NC(=O)c2ccc(C)c(C(F)(F)F)c2)cc1C#Cc1nn(C2CCC(O)CC2)c2ncnc(N)c12 (stereo not drawn) — remaining signal (EGFR; cell-free assay; 10 µM): 11%
Cc1cc(NC(=O)c2cccc3cc(-c4cccc5[nH]nc(N)c45)ccc23)ccc1F — activity vs control (EGFR L861Q; enzyme activity, inhibitor; 0.1 µM): 95%
Cc1ccc(C(=O)Nc2ccc(CN3CCN(C)CC3)c(C(F)(F)F)c2)cc1C#Cc1cnc2cccnn12 — remaining signal (EGFR del746-750; cell-free assay; 23.5 nM): 64%
Cc1cc(NC(=O)c2cccc(S(F)(F)(F)(F)F)c2)cc(-n2ccn3nc(-c4cccnc4)cc23)c1 — remaining binding (EGFR G719S; cell-free assay, competition with immobilised ligand; 1 µM): 100%
COc1cc2ncnc(Nc3ccc(Oc4ccccc4)c(C)c3C)c2cc1OC — inhibition (EGFR L858R; enzyme activity, inhibitor; 1 µM): 65%
COc1cc(-c2cn(C3CCc4c(F)cccc4N(CC(F)(F)F)C3=O)nn2)ccc1-n1cnc(C)c1 (stereo not drawn) — remaining binding (Epidermal growth factor receptor (EGFR, Homo sapiens, UniProt P00533, A750P/del747-749); cell-free assay, competition with immobilised ligand; 1 µM): 100%
CCC(=O)Nc1cc(Nc2nc(N3CCc4sccc4C3)c3cccnc3n2)c(OC)cc1N1CCN(CC)CC1 — inhibition (EGFR L858R/T790M; enzyme activity, inhibitor, ELISA; 0.1 µM): 19.2%
CN(C)c1ncnc(-c2ccc3nc(Nc4cc(CN5CCN(C(=O)CC(F)(F)F)CC5)ccn4)[nH]c3c2)c1Cl — remaining binding (EGFR L858R; cell-free assay, competition with immobilised ligand; 1 µM): 100%
COc1ccc(COc2ccc(Cc3cnc(N)nc3N)cc2OC)cc1 — remaining signal (EGFR; cell-free assay; 0.5 µM): 96.9%
